From ChEMBL document CHEMBL4052588, “Design of a Biased Potent Small Molecule Inhibitor of the Bromodomain and PHD Finger-Containing (BRPF) Proteins Suitable for Cellular and in Vivo Studies” (J Med Chem, 2017)

Columns and labels:
[1] = target: T1, Peregrin (Homo sapiens, UniProt P55201); assay: Inhibition of human His tagged BRPF1 incubated for 30 mins followed by addition of biotinylated peptide and further incubation for 30 mins measured by AlphaScreen assay
T1 sequence (P55201 whole entry): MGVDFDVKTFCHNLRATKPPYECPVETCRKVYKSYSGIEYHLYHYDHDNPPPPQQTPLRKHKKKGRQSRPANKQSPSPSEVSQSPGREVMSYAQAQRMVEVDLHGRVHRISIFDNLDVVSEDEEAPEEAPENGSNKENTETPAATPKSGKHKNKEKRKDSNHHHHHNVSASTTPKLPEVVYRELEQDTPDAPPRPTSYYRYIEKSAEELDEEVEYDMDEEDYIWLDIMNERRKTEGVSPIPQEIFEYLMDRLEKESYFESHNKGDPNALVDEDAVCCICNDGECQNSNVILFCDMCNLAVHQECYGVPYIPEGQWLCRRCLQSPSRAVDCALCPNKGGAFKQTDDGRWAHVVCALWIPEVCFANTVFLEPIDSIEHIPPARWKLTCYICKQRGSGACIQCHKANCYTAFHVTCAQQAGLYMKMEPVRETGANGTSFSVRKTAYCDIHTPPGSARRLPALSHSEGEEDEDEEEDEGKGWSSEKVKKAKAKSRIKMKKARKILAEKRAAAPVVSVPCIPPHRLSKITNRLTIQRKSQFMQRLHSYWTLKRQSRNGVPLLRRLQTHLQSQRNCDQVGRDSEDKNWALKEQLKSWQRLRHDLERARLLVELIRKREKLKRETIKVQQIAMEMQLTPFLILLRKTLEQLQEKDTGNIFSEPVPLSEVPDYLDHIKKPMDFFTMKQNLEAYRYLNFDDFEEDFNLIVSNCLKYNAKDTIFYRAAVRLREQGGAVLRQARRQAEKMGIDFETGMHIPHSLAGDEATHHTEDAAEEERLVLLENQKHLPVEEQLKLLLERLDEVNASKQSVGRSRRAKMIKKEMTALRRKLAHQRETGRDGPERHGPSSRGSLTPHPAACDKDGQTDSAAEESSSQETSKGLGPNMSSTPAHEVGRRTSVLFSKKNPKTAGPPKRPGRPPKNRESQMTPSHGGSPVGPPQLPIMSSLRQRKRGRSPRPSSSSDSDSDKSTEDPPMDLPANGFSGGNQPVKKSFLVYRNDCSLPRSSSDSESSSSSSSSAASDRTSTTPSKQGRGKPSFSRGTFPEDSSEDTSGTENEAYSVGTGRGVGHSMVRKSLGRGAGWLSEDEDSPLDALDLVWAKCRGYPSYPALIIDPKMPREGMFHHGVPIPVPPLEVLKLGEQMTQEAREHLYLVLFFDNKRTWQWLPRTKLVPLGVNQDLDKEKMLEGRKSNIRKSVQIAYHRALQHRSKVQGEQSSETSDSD
Outline: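 Independent AlphaScreen biochemical confirmation of BRPF bromodomain inhibition, with BRD9 and BRD4(BD1) as counter-screens. Test compound was serially diluted from a 100 mM DMSO stock.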

[2] = target: T2, Bromodomain-containing protein 1 (Homo sapiens) (UniProt O95696)
T2 sequence (whole entry): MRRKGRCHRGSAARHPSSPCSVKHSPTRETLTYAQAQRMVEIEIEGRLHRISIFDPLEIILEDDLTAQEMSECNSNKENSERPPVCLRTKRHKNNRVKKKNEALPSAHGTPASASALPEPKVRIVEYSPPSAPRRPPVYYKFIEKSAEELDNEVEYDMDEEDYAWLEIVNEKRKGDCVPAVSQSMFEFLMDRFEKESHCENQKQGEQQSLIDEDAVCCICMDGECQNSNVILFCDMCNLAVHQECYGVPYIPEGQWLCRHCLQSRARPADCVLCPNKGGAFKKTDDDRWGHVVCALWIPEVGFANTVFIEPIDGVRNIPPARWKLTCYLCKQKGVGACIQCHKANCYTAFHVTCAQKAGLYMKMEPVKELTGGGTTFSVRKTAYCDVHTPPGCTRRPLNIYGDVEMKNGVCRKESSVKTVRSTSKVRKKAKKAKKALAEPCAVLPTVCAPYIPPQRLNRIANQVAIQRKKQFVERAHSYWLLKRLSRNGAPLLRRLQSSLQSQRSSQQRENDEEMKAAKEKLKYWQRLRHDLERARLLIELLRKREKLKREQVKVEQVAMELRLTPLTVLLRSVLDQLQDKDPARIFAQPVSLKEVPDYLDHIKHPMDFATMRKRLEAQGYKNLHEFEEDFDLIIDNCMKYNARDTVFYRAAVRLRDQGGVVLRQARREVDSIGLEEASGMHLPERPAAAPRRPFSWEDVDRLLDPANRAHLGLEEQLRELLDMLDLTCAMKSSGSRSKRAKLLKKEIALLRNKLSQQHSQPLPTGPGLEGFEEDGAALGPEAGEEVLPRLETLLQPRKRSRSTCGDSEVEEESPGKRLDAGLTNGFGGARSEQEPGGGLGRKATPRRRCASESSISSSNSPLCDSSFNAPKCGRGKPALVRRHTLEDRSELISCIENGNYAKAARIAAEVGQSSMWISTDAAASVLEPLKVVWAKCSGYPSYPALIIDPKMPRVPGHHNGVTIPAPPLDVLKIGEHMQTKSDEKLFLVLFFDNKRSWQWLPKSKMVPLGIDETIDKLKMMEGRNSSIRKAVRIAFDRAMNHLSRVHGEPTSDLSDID

IC50 [1]	ΔTm [2]	SMILES
> 20000 nM		CCc1cc2cc(NS(=O)(=O)c3ccc(C#N)cc3)ccc2n(CC)c1=O
	3.4 °C	Cc1cc(C#N)ccc1S(=O)(=O)Nc1ccc2c(ccc(=O)n2C)c1
140 nM	5.1 °C	Cc1cc2cc(NS(=O)(=O)c3ccc(C#N)cc3)ccc2n(C)c1=O
